Measurements reported in ChEMBL document CHEMBL1148951, “New macrolides from the sponge Chondrosia corticata” (2004).
≈ marks a conversion by molar mass, not a printed value.

Legend:
Format in all cases: functional
K562 = assay: Cytotoxicity against human K562 cells by MTT assay; conditions: read-out: LC50 (the source's name)
Candida albicans = assay: Antifungal activity against Candida albicans at 2 ug/disk by paper disk method; conditions: read-out: IZ
Summary of the method: (§1)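 Paper disk diffusion assay with 2 µg of compound loaded per disk. The read-out is the diameter of the clear zone around the disk.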

Aspergillus niger = assay: Antifungal activity against Aspergillus niger at 2 ug/disk by paper disk method; conditions: read-out: IZ; summary of the method: as §1

COC(CC1OC(=O)CC(O)C/C=C\C(=O)C(C)C(OC)c2coc(n2)-c2coc(n2)-c2coc(n2)/C=C\CCC1C)C(C)CCC(=O)C(C)C(C/C=C/N(C)C=O)OC (stereo not drawn)
CC50 (K562): 0.9 µg/mL (≈ 1.08 µM)
zone of inhibition at 2 µg/disc (Candida albicans): 10 mm
zone of inhibition at 2 µg/disc (Aspergillus niger): 10 mm

COC(CC1OC(=O)CC(O)CCCC(=O)C(C)C(OC)c2coc(n2)-c2coc(n2)-c2coc(n2)/C=C/CCC1C)C(C)CCC(=O)C(C)C(C/C=C/N(C)C=O)OC (stereo not drawn) [DIHYDROHALICHONDRAMIDE]
CC50 (K562): 0.32 µg/mL (≈ 0.381 µM)
zone of inhibition at 2 µg/disc (Candida albicans): 19 mm
zone of inhibition at 2 µg/disc (Aspergillus niger): 11 mm

COC(CC1OC(=O)CC(O)C/C=C/C(=O)C(C)C(OC)c2coc(n2)-c2coc(n2)-c2coc(n2)/C=C/CCC1C)C(C)CCC(=O)C(C)C(C/C=C/N(C)C=O)OC (stereo not drawn) [HALICHONDRAMIDE]
CC50 (K562): 0.19 µg/mL (≈ 0.227 µM)
zone of inhibition at 2 µg/disc (Candida albicans): 18 mm
zone of inhibition at 2 µg/disc (Aspergillus niger): 21 mm

COC(=O)c1coc(/C=C/CCC(C)C(CC(OC)C(C)CCC(=O)C(C)C(C/C=C/N(C)C=O)OC)OC(=O)CC(O)C/C=C/C(=O)C(C)C(OC)c2coc(C(N)=O)n2)n1 (stereo not drawn) [HALISHIGAMIDE D]
CC50 (K562): 92 µg/mL (≈ 105 µM)

COC(CC1OC(=O)CC(O)CC(O)CC(=O)C(C)C(OC)c2coc(n2)-c2coc(n2)-c2coc(n2)/C=C/CCC1C)C(C)CCC(=O)C(C)C(C/C=C/N(C)C=O)OC (stereo not drawn) [JASPISAMIDE A]
CC50 (K562): 0.31 µg/mL (≈ 0.363 µM)
zone of inhibition at 2 µg/disc (Candida albicans): 18 mm
zone of inhibition at 2 µg/disc (Aspergillus niger): 10 mm

COC(CC1OC(=O)CC(O)/C=C/CC(=O)C(C)C(OC)c2coc(n2)-c2coc(n2)-c2coc(n2)/C=C/CCC1C)C(C)CCC(=O)C(C)C(C/C=C/N(C)C=O)OC (stereo not drawn) [NEOHALICHONDRAMIDE]
CC50 (K562): 0.38 µg/mL (≈ 0.454 µM)
zone of inhibition at 2 µg/disc (Candida albicans): 20 mm
zone of inhibition at 2 µg/disc (Aspergillus niger): 15 mm

COC(=O)c1nc(-c2nc(C(OC)C(C)C(=O)/C=C/CC(O)CC(=O)OC(CC(OC)C(C)CCC(=O)C(C)C(C/C=C/N(C)C=O)OC)C(C)CC/C=C/C(N)=O)co2)co1 (stereo not drawn) [SECOHALICHONDRAMIDE]
CC50 (K562): > 500 µg/mL
zone of inhibition at 2 µg/disc (Candida albicans): 15 mm
